Source: the RNAGym collection of RNA variant scans (doi:10.1126/science.aae0568)
Variants at the floor of the assay were thinned out.

B1: tRNA (parent)
chain: GUUCCGUUGGCGUAAUGGUAACGCGUCUCCCUCCUAAGGAGAAGACUGCGGGUUCGAGUCCCGUACGGAACG

Variants of: B1
Test: yeast fitness relative to wild type (ratio to wild type); higher = fitter; tRNA-Arg(CCU), competitive growth, 37 C, YPD
Procedure, shortened: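 Changes in genotype frequencies gave Darwinian fitness relative to wild type. Frequencies were read by 100-nucleotide paired-end sequencing of gene amplicons before and after pooled Saccharomyces cerevisiae strains, carrying tRNA-Arg(CCU) gene variants at the native locus, were competed in YPD at 37°C for 24 hours in six replicates. A genotype was kept only with ≥ 100 starting reads, and estimates < 0.5 were set to 0.5.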

| Variant | yeast fitness |
| --- | --- |
| GUUCCGUUGGCGUAGUGGUAACGCGUCUCCCUCCUAAGGAGGAGACUACGGGUUCGAGUCCCGUACGGAACG | 0.774 |
| GUUCCGUUGGCGUAGUGGUUACGCGUCUCCCUCCUAAGAAGAAGACUGCGGGUUCGAGUCCCGUACGGCACG | ≤ 0.5 |
| GUUCCGUUGGCGUAGUGGUUACGGGUCUCCCUCCUAAGGAGGAGACUGCGGGUCCGAGUCCCGUACGGAACG | 0.575 |
| GUUCCGUUGGCGUAGUGGUAACGCGUCUCCCUCCUAAGGAGGAGCCUGCGGGUUCGAGUCCCGUACGGAACG | 0.557 |
| GUUCCGUUGGCGUAGUGGUAACGCGUCUCCCUCCUAAGGAGCAGACUGAGGGUUCGAGUCCCGUACGGAACG | 0.527 |
| GUUCCGUUGGCGUAGUGGUAACGCGUCUCCCUCCUAAGGCGAAGACUGCAGGUUCGAGUCCCGUACGGAACG | ≤ 0.5 |
| GUUCCGUUGGCGUAGUGGUACCGUGUCUCCCUCCUAAGGAGAAGACUGCGGGUUCGAGUCCCGUACGGAACG | ≤ 0.5 |
| GUUCCGUUGGCGUACUGGUAACGCGUCUCCCUCCGAAGGAGAAGACUGCGGGUUCGGGUCCCGUAGGGAACG | 0.56 |
| GUUCCGUUGGCGUAGUGGUAACGCGUCUCCCUCCUAAGGGGAAGACUGCGGGUUCGAGUCCCGUACGGAACG | 0.758 |
| GUUCCGUUGGCGUAGUGGUAACGCGUCUCCCUCCUGAGGAGAAGACUGCGGGUUCGAGUCCCGUACGGACCG | 0.674 |
| GUUCCGUUGGCGUAGUGGUACCGCGUCUCCCCCCUAAGGAGAAGACUGCGGGUUCGAGUCCCGAACGGAACG | ≤ 0.5 |
| GUUCCGUUGGCGUAGUGGUAACGCGUCUCCCUCCUAAGGAGAAGUCUACGGGUUCGAGUCCCGUACGGAACG | 0.636 |
| GUUCCGUUGGCGUAGUGGUCACGGGUCUCCCUCCUAAGGAGAAGACUGCGGGUUCGGGUCCCGUACGGAACG | ≤ 0.5 |
| GUUCCGUUGGCGUAGUGGUAACGCGUCUCCCUCCUAGGGAGAAGACUGCGGGUUAGAGUCCCGUACGGAACG | ≤ 0.5 |
| GUUCCGUUGGCGUAGUGGUAGCGCGUUUCCCUCCUAAGGAGAAGACCGCGGGUUCCGGUCCCGUAGGGAACG | ≤ 0.5 |
| GUUCCGUUGGCGUAGUGGUAACGCGUCUCCCUCCUAAGGAGAAGACUGCGGGUUCGCGUCCAGUACGGAACG | ≤ 0.5 |
| GUUCCGUUGGCGUAGUGGUAACGCGUCUCCCUCCUAAGGAGAAGACUGCGGGUUCGUGUGCCGUACGCAACG | ≤ 0.5 |
| GUUCCGUUGGCGUAGUGGUUACGCGUCUCCCUCAUAAGGAGAAGACUGCGGGUUCGAGUACCGUACGGACCG | ≤ 0.5 |
| GUUCCGUUGGCGUAGUGGUAACGCGUCUCCCUCCUAAGGAGAAGACUGCGGGUUCGAGUCCCGUCCGGAACG | 0.867 |

| Variant | yeast fitness |
| --- | --- |
| GUUCCGUUGGCGUAGUGGUACCGGGUCUCCCUCCUAAGGUGAAGACUGCGGGUUCGAGUCCCGUACGGAACG | ≤ 0.5 |
| GUUCCGUUGGCGUAGUGGUAACGCGUCUCCCUCCUAAGGAGAAGACUGCGGGUUCGAGUCCCGUACGGAACG | 0.987 |
| GUUCCGUUGGCGUAGUGGUUACGCGUCUCCCUCCUAAGGAGAAGACUGCGGGUUCGAGUGCCGUACGGAACG | 0.542 |
| GUUCCGUUGGCGUAGUGGUACCGCGUCUCCCUCCUAAGGAGAAGACUGCGGGUUCGAGUCCCGUUCGGAACG | 0.641 |
| GUUCCGUUGGCGUAGUGGUGACGCGUCUCCUUCCUAAGGAGAAGACUGCGGGUUCGAGUCCCGUACGGAACG | 0.59 |
| GUUCCGUUGGCGUAGUGGUUACGCGUCUCCCUCAUAAGGAGAAGACUGCGGGUUCGAGUCCCGUACGGAACG | ≤ 0.5 |
| GUUCCGUUGGCGUAGUGGUAACGCGUCUCCCUCCUAAGGAGAAGACUGCGGGUUCGGGUCCGGUAUGGAACG | ≤ 0.5 |
| GUUCCGUUGGCGUACUGGUAACGCGUCUCCCUCCUAAGGAGAAGACUGCGGGUUCGAGUCCCGCACGGAACG | 0.956 |
| GUUCCGUUGGCGUACUGGUAACGCGUCUCCCUCCUAAGGAGAAGACUGCGGGUUCGAGUCCCGAACGGAACG | 0.74 |
| GUUCCGUUGGCGUAGUGGUUACGCGUCUCCCUACUCAGGAGUAGACUGCGGGUUCGAGUCCCGUACGGAACG | ≤ 0.5 |
| GUUCCGUUGGCGUAGUGGUAACGCGUCUCCCUCCUGAGGAGAACACUGCGGGUUCGAGUCCCGUACGGAACG | 0.659 |
| GUUCCGUUGGCGUAGUGGUCACGCGUCUGCCUCCUAAGGAGAAGACUGCGGGUUCGAGUCCCGUACAGAACG | ≤ 0.5 |
| GUUCCGUUGGCGUACUGGUAACGCGUCUCCCUCCUAAGGAGAAGACUGCGGGUUCGAGACCCGUACGGCACG | ≤ 0.5 |
| GUUCCGUUGGCGUAGUGGUAACGCGUCUCCCUCCUAAGGAGAAGACUGCGGGUUCGAGUCCCGUACGGAGCG | 0.999 |
| GUUCCGUUGGCGUAGUGGUAACGCGUCUCCCUCCUAAGGAGAAGACUGCGGGUUCGAGUCCCGUACGGACCG | 1.04 |
| GUUCCGUUGGCGUAGUGGUAGCGCGUCUCCCUCGUAAGGAGAAGGCUGCGGGUUCGAGUCCCGUCCGGAACG | 0.67 |
| GUUCCGUUGGCGUAGUGGUAACGCGUCUCCCUCCUAAGGAGAUGACUGCGGGUUCGCGUCCCGUACGGAACG | 0.559 |
| GUUCCGUUGGCGUAGUGGUACCGCGUCUCCCUCCUAAGGAGAAGACUGCGGGUGCGAGUCCCGUUCGGAACG | ≤ 0.5 |
